Assay results reported in ChEMBL document CHEMBL4251567 (Eur J Med Chem, 2018).

Columns and labels:
U-937 [1] = assay: Cytotoxicity against human U937 cells assessed as decrease in cell viability after 44 hrs by MTT assay; type: functional, cell-based; conditions: Homo sapiens, U-937, 44 h
U-937 [2] = assay: Cytotoxicity against human U937 cells assessed as cell viability at 4 x 10^-6 M after 44 hrs by MTT assay relative to control; type: functional; conditions: U-937, 44 h, read-out: Activity
U-937 [3] = assay: Cytotoxicity against human U937 cells assessed as cell viability at 8 x 10^-6 M after 44 hrs by MTT assay relative to control; type: functional; conditions: U-937, 44 h, read-out: Activity
[4] = target: T1, Histone deacetylase (Homo sapiens) (UniProt Q13547+O15379+Q9UBN7+Q92769+Q9UQL6+Q8WUI4+Q9BY41+Q96DB2+P56524+Q9UKV0+Q969S8); assay: Inhibition of HDAC in human HeLa-S3 cell lysates assessed as residual activity at 2.5 x 10^-5 M preincubated for 15 mins followed by HDAC-Glo substrate addition measured after 35 mins by […] relative to control; type: protein assay
[5] = target: T1, Histone deacetylase (Homo sapiens); assay: Inhibition of HDAC in human HeLa-S3 cell lysates assessed as residual activity at 2 x 10^-4 M preincubated for 15 mins followed by HDAC-Glo substrate addition measured after 35 mins by fluorimetric method relative to control; type: protein assay
Method in brief: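 Lysate (1 μg total protein) in HDAC-Glo buffer was preincubated with inhibitor in DMSO for 15 min at room temperature. HDAC-Glo substrate/developer reagent was added and luminescence read after 35 min. Concentrations are final. Signal corrected for a no-lysate blank; % of DMSO control.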

[6] = target: T1, Histone deacetylase (Homo sapiens); assay: Inhibition of HDAC in human HeLa-S3 cell lysates assessed as residual activity at 1 x 10^-4 M preincubated for 15 mins followed by HDAC-Glo substrate addition measured after 35 mins by […] relative to control; type: protein assay
Jurkat [7] = assay: Cytotoxicity against human Jurkat cells assessed as cell viability at 10 uM after 44 hrs by MTT assay relative to control; type: functional; conditions: read-out: Activity
U-937 [8] = assay: Cytotoxicity against human U937 cells assessed as cell viability at 6.4 x 10^-5 M after 44 hrs by MTT assay relative to control; type: functional; conditions: U-937, 44 h, read-out: Activity
U-937 [9] = assay: Cytotoxicity against human U937 cells assessed as cell viability at 2 x 10^-6 M after 44 hrs by MTT assay relative to control; type: functional; conditions: U-937, 44 h, read-out: Activity
U-937 [10] = assay: Cytotoxicity against human U937 cells assessed as cell viability at 1.6 x 10^-5 M after 44 hrs by MTT assay relative to control; type: functional; conditions: U-937, 44 h, read-out: Activity
[11] = target: T1, Histone deacetylase (Homo sapiens); assay: Inhibition of HDAC in human HeLa-S3 cell lysates assessed as residual activity at 1.25 x 10^-5 M preincubated for 15 mins followed by HDAC-Glo substrate addition measured after 35 mins by […] relative to control; type: protein assay
Jurkat [12] = assay: Cytotoxicity against human Jurkat cells assessed as cell viability at 1 uM after 44 hrs by MTT assay relative to control; type: functional; conditions: read-out: Activity
[13] = target: T2, Histone deacetylase 8 (Homo sapiens) (UniProt Q9BY41); assay: Inhibition of human recombinant full-length C-terminal His-tagged HDAC8 expressed in baculovirus infected Sf9 insect cell assessed as remaining activity at 8 x 10^-7 M preincubated for 15 mins followed by HDAC-Glo substrate addition measured after 30 mins by fluorimetric method rel;ative to control
T2 sequence (whole entry): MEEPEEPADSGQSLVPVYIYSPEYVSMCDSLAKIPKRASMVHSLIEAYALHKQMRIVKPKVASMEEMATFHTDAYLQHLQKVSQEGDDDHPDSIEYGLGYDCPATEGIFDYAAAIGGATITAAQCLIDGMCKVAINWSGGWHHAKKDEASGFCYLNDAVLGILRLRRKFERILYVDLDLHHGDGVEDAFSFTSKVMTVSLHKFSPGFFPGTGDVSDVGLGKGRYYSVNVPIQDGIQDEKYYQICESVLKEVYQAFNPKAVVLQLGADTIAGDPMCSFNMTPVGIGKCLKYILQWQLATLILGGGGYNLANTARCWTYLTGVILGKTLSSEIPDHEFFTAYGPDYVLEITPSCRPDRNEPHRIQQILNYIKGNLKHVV
Method in brief: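 Recombinant HDAC8 (75 ng) preincubated 15 min at RT with inhibitor in DMSO in HDAC-Glo buffer. HDAC-Glo reagent added and luminescence read 30 min later. Background taken from a reaction without enzyme; activity as % of DMSO control.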

[14] = target: Histone deacetylase 1 (Homo sapiens) (UniProt Q13547); assay: Inhibition of HDAC1 in human HeLa-S3 cell lysates assessed as remaining activity at 1.6 x 10^-5 M preincubated for 15 mins followed by HDAC-Glo substrate addition measured after 30 to 40 mins by […] relative to control
Method in brief: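 HDAC1 was captured from HeLa-S3 lysate (100 μg/mL) onto wells precoated with anti-HDAC1 antibody (10 μg/mL, carbonate buffer pH 9.4) and milk-blocked, 1 h at 4 °C, then washed. Inhibitor in DMSO was added in HDAC-Glo buffer for 15 min at room temperature. HDAC-Glo reagent was added and luminescence read after 30-40 min. Concentrations are final. No-antibody background subtracted; % of DMSO control.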

[15] = target: T1, Histone deacetylase (Homo sapiens); assay: Inhibition of HDAC in human HeLa-S3 cell lysates assessed as residual activity at 1.2 x 10^-5 M preincubated for 15 mins followed by HDAC-Glo substrate addition measured after 35 mins by […] relative to control; type: protein assay

Histone deacetylase 1 (Homo sapiens), sequence (Q13547 whole entry): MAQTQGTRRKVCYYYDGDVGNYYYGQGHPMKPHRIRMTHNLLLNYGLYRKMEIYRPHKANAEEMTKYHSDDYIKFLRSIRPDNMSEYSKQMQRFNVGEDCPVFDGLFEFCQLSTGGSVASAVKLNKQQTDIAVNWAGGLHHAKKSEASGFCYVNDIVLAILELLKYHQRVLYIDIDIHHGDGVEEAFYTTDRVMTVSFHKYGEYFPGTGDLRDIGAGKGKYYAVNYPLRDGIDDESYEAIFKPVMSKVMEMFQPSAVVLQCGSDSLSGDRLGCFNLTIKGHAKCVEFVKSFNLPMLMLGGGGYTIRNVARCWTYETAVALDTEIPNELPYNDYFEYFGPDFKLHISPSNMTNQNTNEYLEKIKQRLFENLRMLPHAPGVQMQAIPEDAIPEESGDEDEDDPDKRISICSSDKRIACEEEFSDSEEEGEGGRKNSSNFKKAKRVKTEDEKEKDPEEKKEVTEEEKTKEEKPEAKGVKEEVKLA

SMILES | EC50 (U-937 [1]) | viability at 4 µM (U-937 [2]) | viability at 8 µM (U-937 [3]) | Activity [4] | Activity [5] | Activity [6] | viability at 10 µM (Jurkat [7]) | viability at 64 µM (U-937 [8]) | viability at 2 µM (U-937 [9]) | viability at 16 µM (U-937 [10]) | Activity [11] | viability at 1 µM (Jurkat [12]) | Activity [13] | Activity [14] | Activity [15]
O=C(CCC(CCCC(=O)Nc1ccccc1)Cc1ccccc1)NO (racemic) | 28 µM | 74% | 80% | 74% | 19% | 35% | 97% | 26% | 80% | 69% | 88% | 89% | – | – | –
CCCCCCC(CCCC(=O)Nc1ccccc1)CCC(=O)NO (configuration not stated) | 16 µM | 108% | 102% | 73% | 21% | 35% | 39% | 24% | 106% | 37% | 87% | 69% | – | – | –
O=C(CC[C@H](CCCC(=O)Nc1ccccc1)Cc1ccccc1)NO | – | – | – | – | – | – | – | – | – | – | – | – | 19% | – | –
CCC(CCCC(=O)Nc1ccccc1)CCC(=O)NO (configuration not stated) | – | – | – | – | – | – | – | – | – | – | – | – | – | 19% | 53%
